Assay [1] has as its target T1, mature BACE1 ectodomain (Homo sapiens, UniProt P56817). The experiment in a line: SPR competition with OM99-2. Particulars: binding before and after OM99-2 injection, pH 4.5. In a few lines:
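Run at pH 4.5 on immobilized wild-type ectodomain: 10 mM NaOAc, 150 mM NaCl, 0.05% Tween 20, 5% DMSO, 25 °C. Fragments injected before and after an injection of the peptide inhibitor OM99-2; binding responses compared. Concentration series 0.03, 0.06, 0.13, 0.25 and 0.50 mM.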

The target in the next assay is BACE1 D32N mutant (Homo sapiens, UniProt P56817, D93N). In words: SPR binding to BACE1 D32N mutant. Particulars: BACE1 D32N catalytic-site mutant. In a few lines:
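Catalytic-site D32N ectodomain (residues −16 to 393, C-terminal His- plus StrepII-tag), expressed in and purified from E. coli. Amine-coupled to a CM7 chip and run under conditions similar to wild type: 25 °C, 30 s injections at 30 µL/min, DMSO solvent correction. Concentration series 0.03, 0.06, 0.13, 0.25 and 0.50 mM.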

Assay [2] deals with T1, mature BACE1 ectodomain. In words: WaterLOGSY ligand-observed NMR binding. Particulars: 30-fold excess of ligand, performed once. In outline:
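Ligand-observed NMR on 5 µM mature ectodomain with 0.15 mM ligand (1:30 protein/ligand, ligand from 100 mM DMSO-d6 stock) and D2O added. Recorded at 27 °C on a 600 MHz spectrometer with cryoprobe. Both 1D 1H and WaterLOGSY spectra acquired: 32K points, 14 ppm sweep width, 128 scans. Run at physiological pH, then repeated at acidic pH.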

In assay [3] the target is T1, mature BACE1 ectodomain. In words: SPR binding to immobilized WT BACE1. In outline:
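Mature ectodomain and a neutravidin reference were amine-coupled on CM7 chips; runs at 25 °C. Running buffers: HBS-N pH 7.4, or 10 mM NaOAc pH 4.5 with 150 mM NaCl; both with 0.05% Tween 20 and 5% DMSO. Injections 30 s at 30 µL/min, with DMSO correction over 2.5–6.5%. Screened at 0.25 mM in duplicate (forward and reverse order) against BACE1, neutravidin and a blank spot. Top 10% retested over 0.03–0.500 mM (8 points, 1.5-fold).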

Results on three molecules are retold here after paper PMC5472370 (ACS Omega, 2017).

T1 sequence (P56817 46-454 limits assumed): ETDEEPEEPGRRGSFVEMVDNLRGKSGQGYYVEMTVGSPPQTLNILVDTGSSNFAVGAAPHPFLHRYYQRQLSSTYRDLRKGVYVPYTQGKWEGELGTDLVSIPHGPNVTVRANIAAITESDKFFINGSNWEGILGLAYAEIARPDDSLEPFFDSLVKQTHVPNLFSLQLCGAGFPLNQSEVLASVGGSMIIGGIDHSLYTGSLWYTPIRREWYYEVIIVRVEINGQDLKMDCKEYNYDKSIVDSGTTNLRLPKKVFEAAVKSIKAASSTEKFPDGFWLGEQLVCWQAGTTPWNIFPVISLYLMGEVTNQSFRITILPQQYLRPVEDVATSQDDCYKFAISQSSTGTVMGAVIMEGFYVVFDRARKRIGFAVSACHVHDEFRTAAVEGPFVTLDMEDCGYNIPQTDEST
Chain of BACE1 D32N mutant (P56817 46-454 D93N): as the sequence (P56817 46-454 limits assumed) above, with D48N counted along it

Regarding `CN(C)c1nc(N2CCCC2)nc2ccccc12` [Compound 12, N,N-Dimethyl-2-pyrrolidin-1-yl-quinazolin-4-amine], on mature BACE1 ectodomain [1], the “SPR OM99-2 competition” value is “reduced binding”. In addition, the “SPR D32N binding” value at BACE1 D32N mutant is “bound”. Also, at mature BACE1 ectodomain [2], the “WaterLOGSY signal at pH 7.5” value was “clear positive”.
For `Brc1cc2c(N3CCNCC3)nccn2c1` [Compound 10, 7-Bromo-1-piperazin-1-yl-pyrrolo[1,2-a]pyrazine], at mature BACE1 ectodomain [3] (WT BACE1, pH 4.5), the “SPR binding at pH 4.5” value is given as “nonspecific binding”. In addition, the “SPR OM99-2 competition” value at mature BACE1 ectodomain [1] was “bound”. Further, the “SPR D32N binding” value at BACE1 D32N mutant is “bound”. Besides, the “WaterLOGSY signal at pH 7.5” value on mature BACE1 ectodomain [2] is given as “clear positive”.
Regarding `CC1(c2ccccc2)COCC(N)=N1` (centres unmarked) [Compound 14, 5-Methyl-5-phenyl-2,6-dihydro-1,4-oxazin-3-amine], the “SPR binding to WT BACE1 (mature BACE1 ectodomain)” value on mature BACE1 ectodomain [3] (pH not stated) is “bound strongly”. The “SPR OM99-2 competition” value at mature BACE1 ectodomain [1] is on record as “drastically reduced”. Further, the “SPR D32N binding” value on BACE1 D32N mutant was “lost binding”. Moreover, at mature BACE1 ectodomain [2] (pH 4.5), the “WaterLOGSY signal at pH 4.5” value is reported as “strong positive”.
